Results as given in PMC4411251 (The Journal of General Physiology, 2015).
Entries after “also recorded” stand apart in the source; their conditions may differ.

Assays:
TRPV1-WT [1] = target: T1, TRPV1-WT (Rattus norvegicus, UniProt O35433); type: cell-based; settings: Hill fit of dose–response, native lipids
TRPV1-R721A [2] = target: T2, TRPV1-R721A (Rattus norvegicus, UniProt O35433, R721A); type: cell-based; settings: Hill fit of dose–response, native lipids
TRPV1-WT [3] = target: T1, TRPV1-WT; type: cell-based; settings: Hill fit of dose–response, 1 µM capsaicin
How it was run: (§1)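 Rat TRPV1 (WT or R721A) transiently expressed in F-11 cells and used 12–48 h post-transfection. […] Bath was 130 mM NaCl, 10 mM HEPES, 0.2 mM EDTA, pH 7.4, with steps from 0 mV to ±100 mV. Vehicle-subtracted currents were Hill-fitted per patch, normalized to Imax, and pooled (mean, SEM).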

TRPV1-R721A [4] = target: T2, TRPV1-R721A; type: cell-based; settings: for Hill slope nH, phosphoinositide activation of TRPV1-R721A: Hill fit of dose–response, 1 µM capsaicin
How it was run: as §1

TRPV1 = settings: ref Collins and Gordon, 2013; cited from earlier work
[5] = R721A mutation compared with WT

T2 sequence (O35433 whole entry R721A): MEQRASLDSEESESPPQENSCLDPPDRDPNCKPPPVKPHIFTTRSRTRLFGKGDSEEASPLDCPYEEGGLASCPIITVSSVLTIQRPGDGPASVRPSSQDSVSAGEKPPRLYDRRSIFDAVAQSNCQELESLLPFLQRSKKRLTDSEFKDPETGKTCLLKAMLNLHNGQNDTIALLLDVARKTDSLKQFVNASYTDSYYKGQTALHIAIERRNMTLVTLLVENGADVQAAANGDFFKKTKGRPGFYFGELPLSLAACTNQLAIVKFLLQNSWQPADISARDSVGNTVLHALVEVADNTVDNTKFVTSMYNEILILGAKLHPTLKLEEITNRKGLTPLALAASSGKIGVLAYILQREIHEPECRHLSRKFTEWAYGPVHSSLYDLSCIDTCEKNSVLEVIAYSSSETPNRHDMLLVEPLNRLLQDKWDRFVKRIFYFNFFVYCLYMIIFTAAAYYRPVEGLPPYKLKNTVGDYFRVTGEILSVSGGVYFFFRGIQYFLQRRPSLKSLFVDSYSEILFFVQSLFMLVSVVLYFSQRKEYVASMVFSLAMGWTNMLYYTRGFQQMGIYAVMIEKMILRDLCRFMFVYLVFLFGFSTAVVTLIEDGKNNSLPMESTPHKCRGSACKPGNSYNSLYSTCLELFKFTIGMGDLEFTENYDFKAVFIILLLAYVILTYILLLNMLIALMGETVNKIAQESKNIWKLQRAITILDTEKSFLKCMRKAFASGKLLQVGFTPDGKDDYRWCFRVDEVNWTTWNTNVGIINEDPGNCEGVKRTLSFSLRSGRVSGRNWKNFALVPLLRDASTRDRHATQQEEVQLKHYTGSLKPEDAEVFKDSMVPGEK
T1 sequence (O35433 whole entry): as the sequence (O35433 whole entry R721A) above, with A721R counted along it

Hill slope nH, capsaicin activation of TRPV1-WT (TRPV1-WT [1]) | Hill slope nH, capsaicin activation of TRPV1-R721A (TRPV1-R721A [2]) | Hill slope nH, phosphoinositide activation of TRPV1-WT (TRPV1-WT [3]) | Hill slope nH, phosphoinositide activation of TRPV1-R721A (TRPV1-R721A [4]) | decrease in the EC50 value, TRPV1-R721A versus TRPV1-WT (TRPV1-R721A [4]; [5]) [fold] | increase in the EC50 value, TRPV1-R721A versus TRPV1-WT (TRPV1-R721A [4]; [5]) [fold] | Structure (SMILES) | decrease in the EC50 for activation produced by the R721A mutation (in words) (TRPV1-R721A [4]; [5]) | K1/2 of activating effects on TRPV1 in the plasma membrane (TRPV1) [mol %]
1 | 1 |  |  |  |  | COc1cc(CNC(=O)CCCC/C=C/C(C)C)ccc1O [capsaicin] |  | 
 |  | 2 | 2 | 150 |  | CCCCCCCC(=O)OC[C@H](COP(=O)(O)O[C@H]1[C@H](O)[C@@H](O)[C@H](OP(=O)(O)O)[C@@H](O)[C@H]1O)OC(=O)CCCCCCC [diC8-PI(4)P] | more than two orders of magnitude; also recorded: over two orders of magnitude | 
 |  | 2 | 2 |  | 1.3 | CCCCCCCC(=O)OC[C@H](COP(=O)(O)O[C@@H]1[C@H](O)[C@H](O)[C@@H](OP(=O)(O)O)[C@H](OP(=O)(O)O)[C@H]1O)OC(=O)CCCCCCC [diC8-PI(4,5)P2, phosphoinositide 4,5-bisphosphate] |  | ~0.03
